Screening results (PubChem BioAssay)
The list is not random: actives were taken first. Their share in the collection is about 2.6%.
Platelet DG rel = inhibitors of platelet dense granule secretion, primary screen, cell-based, MLPCN, human platelets; 300,000 compounds, 0.22% hits; human platelet-rich plasma, SFLLRN dense granule ATP release, luminescence; AID 1663, 2009; inhibition, %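 (compounds screened at 7.5 µM in platelet-rich plasma)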;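 active = mean replicate score, as percent of positive control, at or above 50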
SENP6 block = SENP6 protease inhibitors, primary screen, biochemical, luminescence, uHTS; Sentrin-specific protease 6 (Homo sapiens), Q9GZR1; Recombinant SENP6 catalytic domain, aminoluciferin luminescence; inhibition, % at 10 µM; 330,000 compounds, 1.8% hits; AID 2599, 2010;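 active = inhibition above about 50% at the single tested dose, limit read from the data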
SENP8 block-1 = human SENP8 protease inhibitors, primary screen, biochemical, fluorescence, Nedd8 protein substrate, uHTS; 360,000 compounds, 0.64% hits; Sentrin-specific protease 8 (Homo sapiens), Q96LD8; recombinant SENP8; inhibition, % at 20 µM; in the data active = inhibition mostly above about 40%, no sharp cut-off; inactive = mostly below about 27%
SENP7 block = SENP7 protease inhibitors, primary screen, biochemical, luminescence, uHTS. Sentrin-specific protease 7 (Homo sapiens), Q9BQF6. recombinant SENP7, Z-RLRGG-aminoluciferin luminescence, 40 min. inhibition, % at 5 µM. 330,000 compounds, 1.5% hits. AID 434973, 2010;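 active = inhibition above about 50% at the single test dose, limit read from the data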
Target sequence (Q9BQF6 706-1050 limits assumed): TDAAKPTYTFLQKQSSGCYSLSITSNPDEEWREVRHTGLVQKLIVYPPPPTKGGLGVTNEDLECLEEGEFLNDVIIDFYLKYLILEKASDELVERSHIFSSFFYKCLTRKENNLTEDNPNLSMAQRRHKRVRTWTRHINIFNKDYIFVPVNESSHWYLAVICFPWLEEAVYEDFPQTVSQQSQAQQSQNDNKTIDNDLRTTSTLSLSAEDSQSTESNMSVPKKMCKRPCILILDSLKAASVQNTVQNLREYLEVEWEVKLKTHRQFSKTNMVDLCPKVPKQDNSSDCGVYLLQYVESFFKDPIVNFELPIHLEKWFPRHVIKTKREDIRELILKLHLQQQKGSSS
SENP8 block-2 = SENP8 protease inhibitors, primary screen, biochemical, luminescence; inhibition, % at 10 µM; 330,000 compounds, 1.2% hits; purified SENP8, Z-RLRGG-aminoluciferin cleavage; Sentrin-specific protease 8 (Homo sapiens), Q96LD8; in the data active = inhibition above about 50%
SENP1 FRET inh = human SENP1 catalytic domain inhibitors, primary screen, biochemical, FRET, uHTS; 360,000 compounds, 0.21% hits; AID 624204, 2012; recombinant SENP1 catalytic domain, CyPet-SUMO1-YPet FRET cleavage; inhibition, % at 10 µM;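 active = inhibition at least 30% at 10 µM, raw YFP signal under a set limit, fluorescence ratio 0.5 to 1.5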
Target sequence (Q9P0U3 419-644 limits assumed): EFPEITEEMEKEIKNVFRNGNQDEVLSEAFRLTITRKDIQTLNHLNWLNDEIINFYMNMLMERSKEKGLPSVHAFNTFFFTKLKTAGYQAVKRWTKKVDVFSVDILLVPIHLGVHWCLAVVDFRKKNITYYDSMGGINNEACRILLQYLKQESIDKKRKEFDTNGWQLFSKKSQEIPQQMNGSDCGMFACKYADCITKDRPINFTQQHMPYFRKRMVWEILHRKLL
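Assay system – human recombinant His6-tagged SENP1 catalytic domain enzyme · Input – SENP1 enzyme, 20 pM final · Buffer or medium – Tris pH 8 buffer plus EDTA, NaCl, BME, BSA, NP40, catalase · Schedule – 50 min reaction at room temperature · Technique – FRET read of cyan and yellow fluorescence · Control set – no-enzyme wells low, DMSO-plus-enzyme wells high control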
SENP8 conf = SENP8 protease inhibitors, retest, confirmation, biochemical, luminescence, single concentration; shares compounds with SENP7 block; Recombinant SENP8, Z-RLRGG-aminoluciferin luminescence, 60 min; inhibition, % at 12.5 µM; 6,200 compounds, 40% hits;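 active = mean inhibition across replicates above about 50%, limit read from the data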
SENP6 confirm = SENP6 protease inhibitors, confirmation, biochemical, luminescence, single concentration | shares compounds with SENP7 block | AID 488915, 2010 | 6,200 compounds, 58% hits | inhibition, % at 12.5 µM | recombinant SENP6, Z-RLRGG-aminoluciferin luminescence
SENP7 conf = SENP7 protease inhibitors, retest, confirmation, biochemical, luminescence, single concentration | shares compounds with SENP7 block | 6,200 compounds, 69% hits | inhibition, % at 12.5 µM | AID 488917, 2010 | recombinant SENP7, Z-RLRGG-aminoluciferin luminescence, 40 min
Casp3 SENP sel = caspase-3 protease inhibitors, confirmation, selectivity assay for SENP inhibitor project, biochemical, single concentration | shares compounds with SENP7 block | purified caspase-3, Z-DEVD-aminoluciferin luminescence, 60 min | inhibition, % at 12.5 µM | 6,200 compounds, 60% hits | AID 488918, 2010;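 active = mean inhibition above about 50%, limit read from the data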
Luc interf = luminescence interference (SENP counter-screen); shares compounds with SENP7 block; Pre-incubated SENP8/Z-RLRGG-aminoluciferin, luciferase luminescence interference; inhibition, % at 12.5 µM; 6,200 compounds, 39% hits; AID 488919;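 active = mean inhibition above about 50% when retested at one dose, limit read from the data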
Numbers stand for hits; n = inactive; u = inconclusive; x = no result given.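 The calls were made as follows, unless noted: active = mean inhibition above about 50% in the one-dose retest (limit read from the data); inactive = the rest.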

SMILES	Platelet DG rel	SENP6 block	SENP8 block-1	SENP7 block	SENP8 block-2	SENP1 FRET inh	SENP8 conf	SENP6 confirm	SENP7 conf	Casp3 SENP sel	Luc interf
Cc1cc2ccccn2c1C(=S)NC(=O)c1ccccc1	n	n	n	n	n	n	x	x	x	x	x
COc1ccc(C(=O)Nc2nc3ccccc3c(=O)[nH]2)cc1	n	54	n	n	n	n	n	n	59	72	n
COc1cc(/C=C(\C#N)C(=O)Nc2ccc3c(c2)OCCO3)ccc1O	n	n	n	n	n	n	x	x	x	x	x
Oc1ccc(-c2csc(-c3cccnc3)n2)c(O)c1	n	66	n	55	n	n	n	n	82	54	58
Cc1ccc(-c2cn3nc(-c4ccccc4)c(-c4ccccc4)nc3n2)cc1	n	n	n	n	n	n	x	x	x	x	x
COc1cc(NC(=O)OCc2ccccc2)c2ncccc2c1	x	x	n	x	x	n	x	x	x	x	x
CC(C)(C)NC(=O)CN(C(=O)c1snc(C(=O)NC2CCCCC2)c1N)c1ccccc1F	n	n	n	n	n	n	x	x	x	x	x
CC(=O)/C(N=Nc1ccc(SC(F)F)cc1)=C(\C)O	n	66.1	n	n	n	n	n	64.1	59.9	62.4	n
O=c1[nH]c2ccc(Br)cc2c(=O)o1	x	x	n	x	x	n	x	x	x	x	x
COc1cccc(NC(=O)Cc2ccccc2)c1	n	74.0	n	78.4	67.0	n	69.8	65.2	89.8	83.3	76.3
c1ccc(-c2nnc(-c3ccccc3)o2)cc1	n	87.2	n	91.5	78.9	n	72.5	82.4	96.0	87.8	66.4
CN=C1S/C(=C\c2ccc(O)c(Br)c2)C(=O)N1C	n	97.0	n	100.0	96.8	n	98.7	100.0	102.1	98.3	80.4
COc1ccc(NC(=O)c2ccc(-c3ccccc3Cl)o2)cc1	n	75	n	52	69	n	n	64	86	n	n
Cc1cc2ccccn2c1C(=O)c1ccncc1	n	n	n	n	n	n	x	x	x	x	x
Cc1cc(C)c2cc3c(N)c(C(=O)N4CCc5ccccc5C4)sc3nc2c1	n	n	n	n	n	n	x	x	x	x	x
C[C@H]1NC(=O)[C@@]2(C)[C@H](c3ccccc3)[C@H]3COc4ccccc4[C@@H]3N2C1=O	x	n	n	n	n	n	x	x	x	x	x
O=[N+]([O-])c1cc([N+](=O)[O-])c2nonc2c1Nc1ccccc1O	n	n	n	n	n	n	x	x	x	x	x
CCc1nnc(NC(=O)c2ccc(-c3ccccc3Cl)o2)s1	n	n	n	68	n	n	n	n	n	n	n
CNc1ncnc2c1ncn2[C@H]1CN(C2CCCC2)C[C@@H](CO)O1	x	x	n	x	x	n	x	x	x	x	x
Cc1cc(C)nc(N2C(=O)CC(C(=O)O)NC2=NCCc2c[nH]c3ccccc23)n1 (stereo not given)	n	n	n	n	n	n	x	x	x	x	x
COc1cc(/C=N/N=C(\N)c2nonc2N)ccc1O	u	93	n	94	89	n	93	92	99	94	92
CN(C)c1ccc(/C=c2/sc3n(c2=O)NC2(c4ccccc4)N(C)C(=O)N(C)C2(c2ccccc2)N=3)cc1 (stereo not given)	n	n	x	n	n	x	x	x	x	x	x
O=C(NN=C1CCCC1)c1n[nH]c2c1CCCC2	n	68	n	n	n	n	58	68	87	90	51
CCOC(=O)C1=NN(C(=O)c2ccc(OC)cc2)C(O)(c2ccc(Cl)cc2)C1 (stereo not given)	n	n	n	n	n	n	x	x	x	x	x
Oc1cccc2ccc(/C=C/c3ccccc3Br)nc12	n	90	n	70	82	n	72	87	91	78	66
SMILES	Platelet DG rel	SENP6 block	SENP8 block-1	SENP7 block	SENP8 block-2	SENP1 FRET inh	SENP8 conf	SENP6 confirm	SENP7 conf	Casp3 SENP sel	Luc interf
COc1ccc(CC(=O)NNS(=O)(=O)c2cccc([N+](=O)[O-])c2)cc1OC	n	n	n	n	n	n	x	x	x	x	x
COCCN(C(=O)c1csnn1)C(C(=O)NC1CCCCC1)c1ccccc1 (stereo not given)	n	n	n	n	n	n	x	x	x	x	x
Cc1ccc(NC(=O)c2cc3cccc([N+](=O)[O-])c3[nH]2)cc1	n	71	n	89	56	n	57	63	96	66	55
O=C(Cc1ccccc1)Nc1ncnc2c1C(c1ccccc1)c1c(ccc3ccccc13)O2 (stereo not given)	x	n	n	n	n	n	x	x	x	x	x
Cc1ccc(/C=N\NC(=O)c2csnn2)cc1	n	55	n	50	n	n	n	n	77	81	n
CCOC(=O)c1cc2cc3ccccc3cc2[nH]1	n	54.4	n	n	n	n	n	n	n	n	n
O=C(O)c1ccc2c(c1)C1C=CCC1C(c1cc3c(cc1Br)OCO3)N2 (stereo not given)	n	n	n	n	n	n	x	x	x	x	x
COc1ccc(OC)c(CNS(=O)(=O)c2c(C)nc3scc(C)n3c2=O)c1	n	n	n	n	n	n	x	x	x	x	x
Cc1nn2cc(-c3ccc(Cl)cc3)cnc2c1Cl	n	n	n	76	n	n	n	n	n	n	n
Nc1nn(-c2cccc(F)n2)cc1-c1ccccc1	n	87	n	92	84	n	n	81	97	83	n
c1ccc(-c2nc(C3CCCCC3)no2)cc1	n	59	n	n	n	n	n	n	57	n	n
CCOC(=O)C1(C)CCCN(C(=O)c2cccs2)C1 (stereo not given)	x	x	n	x	x	n	x	x	x	x	x
CC(NC(=O)COC(=O)/C=C/c1ccc2c(c1)OCO2)c1ccccc1 (stereo not given)	x	n	n	n	n	n	x	x	x	x	x
Nc1ccc2nc(-c3cc(Cl)c(N)c(Cl)c3)[nH]c2c1	n	87	n	77	64	n	n	73	94	82	76
CC1CCN(c2ccc(-c3cccc(NC(=O)c4ccco4)c3)nn2)CC1	n	79	n	74	59	n	66	69	88	66	n
